# Measured values published in article PMC9933479 (ACS Omega, 2023).
# What was measured:
# Assay in all cases: MTT assay, cytotoxicity/growth inhibition
# [1] = tested on: A549 (lung carcinoma); format: cell-based, human; details: for IC50 / inhibition at 20 µM: Homo sapiens; for IC50: A549; for inhibition at 20 µM: A549, 48 h, read-out: Cytotoxic Activity (% Growth Inhibition), A549, 20 μM concentration, MTT, 48 h
# Summary of the method: (§1)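 Cells were grown in RPMI (A549, HCT-116, PC-3) or DMEM (MCF-7) with 10% FBS at 37 °C and 5% CO2. Seeding per well was […] and PC-3 8 × 10^4 cells. […] MTT 250 μg/mL, 4 h; DMSO; A570; triplicate; mean ± SE.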
# [2] = tested on: PC-3 (prostate carcinoma); format: cell-based; details: Homo sapiens; for inhibition at 20 µM: 48 h, read-out: Cytotoxic Activity (% Growth Inhibition)
# Summary of the method: as §1
# [3] = tested on: MCF-7 (breast carcinoma); format: cell-based; details: Homo sapiens; for IC50: MCF7; for inhibition at 20 µM: MCF7, 48 h, read-out: Cytotoxic Activity (% Growth Inhibition)
# Summary of the method: as §1
# [4] = tested on: HCT-116 (colon carcinoma); format: cell-based; details: Homo sapiens; for IC50: HCT-116; for inhibition at 20 µM: HCT-116, 48 h, read-out: Cytotoxic Activity (% Growth Inhibition)
# Summary of the method: as §1
SMILES,IC50 [1],inhibition at 20 µM [1],IC50 [2],inhibition at 20 µM [2],IC50 [3],inhibition at 20 µM [3],IC50 [4],inhibition at 20 µM [4],"potency relative to andrographolide (times / fold more potent) ([1]; A549, ratio of IC50 values)"
"C[C@@]12COC(c3ccccc3)O[C@@H]1CC[C@]1(C)C2CC=C(COC(=O)Cc2ccc(I)cc2)[C@H]1/C=C/C1=CCOC1=O (stereo partly drawn) [Compound 8r, ((4aR,6aR,7S,10bR)-6a,10b-Dimethyl-7-((E)-2-(2-oxo-2,5-dihydrofuran-3-yl)vinyl)-3-phenyl-4a,5,6,6a,7,10,10a,10b-octahydro-1H-naphtho[2,1-d][1,3]dioxin-8-yl)methyl 2-(4-Iodophenyl)acetate]",> 20 µM,2.9 ± 0.69%,5.8 µM,77 ± 0.48%,> 20 µM,42 ± 0.69%,> 20 µM,22.1 ± 0.58%,–
"COc1ccc(CC(=O)OCC2=CCC3[C@]4(C)COC(c5ccccc5)O[C@@H]4CC[C@@]3(C)[C@@H]2/C=C/C2=CCOC2=O)cc1 (stereo partly drawn) [Compound 8s, ((4aR,6aR,7S,10bR)-6a,10b-Dimethyl-7-((E)-2-(2-oxo-2,5-dihydrofuran-3-yl)vinyl)-3-phenyl-4a,5,6,6a,7,10,10a,10b-octahydro-1H-naphtho[2,1-d][1,3]dioxin-8-yl)methyl 2-(4-Methoxyphenyl)acetate]",6.6 µM,78 ± 0.97%,5.9 µM,75 ± 0.93%,16.9 µM,54 ± 0.53%,> 20 µM,22.1 ± 0.44%,–
"Cc1ccc(CC(=O)OCC2=CCC3[C@]4(C)COC(c5ccccc5)O[C@@H]4CC[C@@]3(C)[C@@H]2/C=C/C2=CCOC2=O)cc1 (stereo partly drawn) [Compound 8t, ((4aR,6aR,7S,10bR)-6a,10b-Dimethyl-7-((E)-2-(2-oxo-2,5-dihydrofuran-3-yl)vinyl)-3-phenyl-4a,5,6,6a,7,10,10a,10b-octahydro-1H-naphtho[2,1-d][1,3]dioxin-8-yl)methyl 2-(p-Tolyl)acetate]",–,48.9 ± 0.73%,–,69.5 ± 0.74%,–,27 ± 0.29%,–,45.9 ± 0.86%,–
"COc1cc(CC(=O)OCC2=CCC3[C@]4(C)COC(c5ccccc5)O[C@@H]4CC[C@@]3(C)[C@@H]2/C=C/C2=CCOC2=O)cc(OC)c1OC (stereo partly drawn) [Compound 8u, ((4aR,6aR,7S,10bR)-6a,10b-Dimethyl-7-((E)-2-(2-oxo-2,5-dihydrofuran-3-yl)vinyl)-3-phenyl-4a,5,6,6a,7,10,10a,10b-octahydro-1H-naphtho[2,1-d][1,3]dioxin-8-yl)methyl 2-(3,4,5-Trimethoxyphenyl)acetate]",5.4 µM,72 ± 0.54%,9 µM,70.9 ± 0.41%,> 20 µM,43 ± 0.28%,> 20 µM,10.9 ± 0.99%,about 4
"C[C@@]12COC(c3ccccc3)O[C@@H]1CC[C@]1(C)C2CC=C(COC(=O)Cc2ccc(Cl)c(Cl)c2)[C@H]1/C=C/C1=CCOC1=O (stereo partly drawn) [Compound 8v, ((4aR,6aR,7S,10bR)-6a,10b-Dimethyl-7-((E)-2-(2-oxo-2,5-dihydrofuran-3-yl)vinyl)-3-phenyl-4a,5,6,6a,7,10,10a,10b-octahydro-1H-naphtho[2,1-d][1,3]dioxin-8-yl)methyl 2-(3,4-Dichlorophenyl)acetate]",> 20 µM,41.6 ± 0.98%,8.4 µM,70.3 ± 0.54%,> 20 µM,34 ± 0.28%,> 20 µM,12.5 ± 0.78%,–
"CCCCCCCC(=O)OCC1=CCC2[C@]3(C)COC(c4ccccc4)O[C@@H]3CC[C@@]2(C)[C@@H]1/C=C/C1=CCOC1=O (stereo partly drawn) [Compound 8w, ((4aR,6aR,7S,10bR)-6a,10b-Dimethyl-7-((E)-2-(2-oxo-2,5-dihydrofuran-3-yl)vinyl)-3-phenyl-4a,5,6,6a,7,10,10a,10b-octahydro-1H-naphtho[2,1-d][1,3]dioxin-8-yl)methyl Octanoate]",8.4 µM,70.7 ± 0.73%,> 20 µM,49 ± 0.85%,20 µM,51 ± 0.96%,> 20 µM,40.5 ± 0.91%,–
"CCCCCCCCCC(=O)OCC1=CCC2[C@]3(C)COC(c4ccccc4)O[C@@H]3CC[C@@]2(C)[C@@H]1/C=C/C1=CCOC1=O (stereo partly drawn) [Compound 8x, ((4aR,6aR,7S,10bR)-6a,10b-Dimethyl-7-((E)-2-(2-oxo-2,5-dihydrofuran-3-yl)vinyl)-3-phenyl-4a,5,6,6a,7,10,10a,10b-octahydro-1H-naphtho[2,1-d][1,3]dioxin-8-yl)methyl Decanoate]",–,49.7 ± 0.79%,–,39 ± 0.24%,–,45 ± 0.98%,–,50.1 ± 0.4%,–
"CCCCCCCCCCCC(=O)OCC1=CCC2[C@]3(C)COC(c4ccccc4)O[C@@H]3CC[C@@]2(C)[C@@H]1/C=C/C1=CCOC1=O (stereo partly drawn) [Compound 8y, ((4aR,6aR,7S,10bR)-6a,10b-Dimethyl-7-((E)-2-(2-oxo-2,5-dihydrofuran-3-yl)vinyl)-3-phenyl-4a,5,6,6a,7,10,10a,10b-octahydro-1H-naphtho[2,1-d][1,3]dioxin-8-yl)methyl Dodecanoate]",11 µM,71 ± 0.77%,> 20 µM,32 ± 0.66%,20 µM,51 ± 0.35%,> 20 µM,40.1 ± 0.8%,–
"COc1cccc(C(=O)OCC2=CCC3[C@](C)(CO)[C@H](O)CC[C@@]3(C)[C@@H]2/C=C/C2=CCOC2=O)c1 (stereo partly drawn) [Compound 9b, ((1S,5R,6R,8aR)-6-Hydroxy-5-(hydroxymethyl)-5,8a-dimethyl-1-((E)-2-(2-oxo-2,5-dihydrofuran-3-yl)vinyl)-1,4,4a,5,6,7,8,8a-octahydronaphthalen-2-yl)methyl 3-Methoxybenzoate]",–,39.85 ± 0.26%,–,7 ± 0.58%,–,14.6 ± 0.09%,–,0%,–
"C[C@]1(CO)C2CC=C(COC(=O)c3cccc(F)c3)[C@@H](/C=C/C3=CCOC3=O)[C@]2(C)CC[C@H]1O (stereo partly drawn) [Compound 9c, ((1S,5R,6R,8aR)-6-Hydroxy-5-(hydroxymethyl)-5,8a-dimethyl-1-((E)-2-(2-oxo-2,5-dihydrofuran-3-yl)vinyl)-1,4,4a,5,6,7,8,8a-octahydronaphthalen-2-yl)methyl 3-Fluorobenzoate]",–,42.92 ± 0.27%,–,0%,–,1.54 ± 0.03%,–,14.8 ± 0.17%,–
"C[C@]1(CO)C2CC=C(COC(=O)c3cccc(Cl)c3)[C@@H](/C=C/C3=CCOC3=O)[C@]2(C)CC[C@H]1O (stereo partly drawn) [Compound 9d, ((1S,5R,6R,8aR)-6-Hydroxy-5-(hydroxymethyl)-5,8a-dimethyl-1-((E)-2-(2-oxo-2,5-dihydrofuran-3-yl)vinyl)-1,4,4a,5,6,7,8,8a-octahydronaphthalen-2-yl)methyl 3-Chlorobenzoate]",–,49.19 ± 0.2%,–,0%,–,10.02 ± 0.02%,–,30.21 ± 0.15%,–
"C[C@]1(CO)C2CC=C(COC(=O)c3cccc(Br)c3)[C@@H](/C=C/C3=CCOC3=O)[C@]2(C)CC[C@H]1O (stereo partly drawn) [Compound 9e, ((1S,5R,6R,8aR)-6-Hydroxy-5-(hydroxymethyl)-5,8a-dimethyl-1-((E)-2-(2-oxo-2,5-dihydrofuran-3-yl)vinyl)-1,4,4a,5,6,7,8,8a-octahydronaphthalen-2-yl)methyl 3-Bromobenzoate]",–,50.55 ± 0.17%,–,0%,–,1.93 ± 0.1%,–,14.1 ± 0.24%,–
"C[C@]1(CO)C2CC=C(COC(=O)c3cccc(I)c3)[C@@H](/C=C/C3=CCOC3=O)[C@]2(C)CC[C@H]1O (stereo partly drawn) [Compound 9f, ((1S,5R,6R,8aR)-6-Hydroxy-5-(hydroxymethyl)-5,8a-dimethyl-1-((E)-2-(2-oxo-2,5-dihydrofuran-3-yl)vinyl)-1,4,4a,5,6,7,8,8a-octahydronaphthalen-2-yl)methyl 3-Iodobenzoate]",–,58 ± 0.15%,–,49 ± 1%,–,21.75 ± 0.06%,–,0%,–
"C[C@]1(CO)C2CC=C(COC(=O)c3ccoc3)[C@@H](/C=C/C3=CCOC3=O)[C@]2(C)CC[C@H]1O (stereo partly drawn) [Compound 9g, ((1S,5R,6R,8aR)-6-Hydroxy-5-(hydroxymethyl)-5,8a-dimethyl-1-((E)-2-(2-oxo-2,5-dihydrofuran-3-yl)vinyl)-1,4,4a,5,6,7,8,8a-octahydronaphthalen-2-yl)methyl Furan-3-carboxylate]",–,63.58 ± 0.08%,–,11 ± 0.22%,–,0%,–,11.28 ± 0.1%,–
"C[C@]1(CO)C2CC=C(COC(=O)c3cccc(C(F)(F)F)c3)[C@@H](/C=C/C3=CCOC3=O)[C@]2(C)CC[C@H]1O (stereo partly drawn) [Compound 9h, ((1S,5R,6R,8aR)-6-Hydroxy-5-(hydroxymethyl)-5,8a-dimethyl-1-((E)-2-(2-oxo-2,5-dihydrofuran-3-yl)vinyl)-1,4,4a,5,6,7,8,8a-octahydronaphthalen-2-yl)methyl 3-(Trifluoromethyl)benzoate]",–,28.81 ± 0.03%,–,29 ± 1.4%,–,30.4 ± 0.36%,–,3.31 ± 0.13%,–
"Cc1cccc(C(=O)OCC2=CCC3[C@](C)(CO)[C@H](O)CC[C@@]3(C)[C@@H]2/C=C/C2=CCOC2=O)c1 (stereo partly drawn) [Compound 9i, ((1S,5R,6R,8aR)-6-Hydroxy-5-(hydroxymethyl)-5,8a-dimethyl-1-((E)-2-(2-oxo-2,5-dihydrofuran-3-yl)vinyl)-1,4,4a,5,6,7,8,8a-octahydronaphthalen-2-yl)methyl 3-Methylbenzoate]",–,21.4 ± 0.42%,–,0%,–,2.09 ± 0.07%,–,0%,–
